Data set [1] relates to COS-7. Kind of data set: Mutation read through activity in african green monkey COS7 cells transfected with dual-reporter plasmid encoding beta-galactosidase and luciferase genes connected with TGA-containing mouse mdx gene exon 23 nucleotide sequence as premature termination codon assessed as ratio of luciferase activity to beta-galactosidase activity at 200 uM incubated for 48 hrs at 37 degC relative to basal level. The data set is classed as functional, Chlorocebus aethiops. A digest of the protocol: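 COS-7 cells transfected with a dual-reporter plasmid: constitutive β-galactosidase upstream of a TGA premature stop codon, luciferase downstream. Compounds tested at 200 μM. Lysate luciferase/β-galactosidase activity ratio expressed relative to untreated (D-MEM) basal level = 1; some series normalized to a reference compound instead. Triplicate, mean ± SD.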

Data set [2] relates to Staphylococcus aureus. Kind of data set: Toxicity against Staphylococcus aureus NBRC13276. The data set is classed as functional.
The subject of data set [3] is COS-7. Kind of data set: Mutation read through activity in african green monkey COS7 cells transfected with dual-reporter plasmid encoding beta-galactosidase and luciferase genes connected with TGA-containing mouse mdx gene exon 23 nucleotide sequence as premature termination codon assessed as ratio of luciferase activity to beta-galactosidase activity at 20 uM incubated for 48 hrs at 37 degC relative to basal level. The data set is classed as functional, Chlorocebus aethiops.

For data set [4], the system named is Escherichia coli. Kind of data set: Toxicity against Escherichia coli NBRC3972. The data set is classed as functional.
For data set [5], the system named is COS-7. Kind of data set: Mutation read through activity in african green monkey COS7 cells transfected with dual-reporter plasmid encoding beta-galactosidase and luciferase genes connected with TGA-containing mouse mdx gene exon 23 nucleotide sequence as premature termination codon assessed as ratio of luciferase activity to beta-galactosidase activity at 25 to 200 uM incubated for 48 hrs at 37 degC relative to basal level. It is filed as functional, cell-based. The note with it: Chlorocebus aethiops.

Data set [6] in a line: Mutation read through activity in human cell-free protein synthesis system containing beta-galactosidase and luciferase genes connected with TGA-containing mouse mdx gene exon 23 nucleotide sequence as premature termination codon assessed as ratio of luciferase activity to beta-galactosidase activity at 20 uM incubated at 37 degC for 3 hrs relative to basal level. The procedure, abridged:
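Cell-free translation of the β-galactosidase–TGA–luciferase dual reporter with compound at 20 μM. Readthrough given as luciferase/β-galactosidase ratio relative to no-compound control (= 1). n = 3, mean ± SD.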

Data set [7] is described as follows: Drug metabolism in presence of porcine liver esterase assessed as (S)-2-[2-(3,5-Diaminopentanoyl)-1-methylhydrazinyl]acetic acid.2TFA formation in 100 mM pH 7.4 phosphate buffer at 37 degC incubated for 1 to 4 hrs. It is filed as physicochemical. To be noted: pig, isolated protein.
A short description of data set [8]: Stability in absence of porcine liver esterase assessed as compound remaining in 100 mM pH 7.4 phosphate buffer at 37 degC after 6 hrs. The data set is classed as physicochemical. The note with it: phosphate buffer without porcine liver esterase, read-out: Stability. A digest of the protocol:
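Ester incubated without esterase in 100 mM phosphate buffer, pH 7.4, at 37 °C for 6 h. Percent compound remaining measured by RP-HPLC.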

Data set [9] can be described thus: Drug metabolism in presence of porcine liver esterase assessed as (S)-2-[2-(3,5-Diaminopentanoyl)-1-methylhydrazinyl]acetic acid.2TFA formation in 100 mM pH 7.4 phosphate buffer at 37 degC. The note with it: pig, isolated protein, TDE = time-dependent effect.

As a reminder, the MIC is the least concentration at which growth counts as inhibited.

≈ marks a conversion by molar mass, not a printed value.

With `CN(CC(=O)O)NC(=O)CC(N)CN` (single isomer, unassigned), in data set [1], the Ratio worked out at 1.49.
In the case of `CN(CC(=O)OCc1cccc([N+](=O)[O-])c1)NC(=O)C[C@@H](N)CCN`, in data set [1], the Ratio worked out at 3.21.
Same read-out and setting: next, `CN(CC(=O)O)NC(=O)[C@@H](N)CCCN`: 0.99; `CN(CC(=O)O)NC(=O)[C@@H](N)CN`: 1.3; `CN(CC(=O)OCc1ccccc1)NC(=O)C[C@@H](N)CCN`: 4.04.
For `CN(CC(=O)OCc1ccc(Cl)cc1)NC(=O)C[C@@H](N)CCN`, in [1], the Ratio stood at 4.21.
`CN(CC(=O)O)NC(=O)C[C@@H](N)CCCN`: in data set [1], the Ratio turned out to be 2.94.
With `CN(CC(=O)O)NC(=O)C[C@@H](N)CCN`, the figures for the MIC in data set [2] and in data set [4] were 1020 µg/mL (≈ 4.69 mM) and ≥ 1020 µg/mL, respectively. In addition, the figures for the Ratio in data set [3], in [1] and in [6] were 3.1, 4.28 and 2.72, respectively. Also, in data set [5], the Activity result is “Dose-dependent effect”.
Take `CN(CC(=O)O)NC(=O)C[C@H](N)C[C@@H](O)CN` [NEGAMYCIN]: the Ratio in data set [1] was 1.81.
Still for that read-out and setting: to `CN(CC(=O)OCc1ccc([N+](=O)[O-])cc1)NC(=O)C[C@@H](N)CCN` belongs 3.05; to `CN(CC(=O)OCc1ccccc1Br)NC(=O)C[C@@H](N)CCN`, 3.83.
On to `CCOC(=O)CN(C)NC(=O)C[C@@H](N)CCN`, for which, in data set [1], the Ratio was determined as 2.08.
Take `COc1cccc(COC(=O)CN(C)NC(=O)C[C@@H](N)CCN)c1`: the Ratio in data set [1] came out at 3.71.
As for `CN(CC(=O)OCc1ccccc1Cl)NC(=O)C[C@@H](N)CCN`, the Ratio in data set [1] is given as 3.34.
Consider `CN(CC(=O)OCc1cccc(Cl)c1)NC(=O)C[C@@H](N)CCN`, for which the Drug metabolism result in data set [7] is recorded as “metabolite_detected”; in data set [9] it was “tde”. Also, the remaining at 6 h in [8] was found to be 94%. The Ratio amounted to 3.58 in [3], 4.9 in data set [1] and 1.23 in data set [6].
For `COc1ccc(COC(=O)CN(C)NC(=O)C[C@@H](N)CCN)cc1`, in data set [1], the Ratio is on record as 3.25.
Regarding `CN(CC(=O)O)NC(=O)C[C@@H](N)CCCCN`, the Ratio in data set [1] stood at 2.05.
Regarding `CN(CC(=O)O)NC(=O)[C@@H](N)CCN`, the Ratio in data set [1] is 1.07.
On to `CN[C@@H]1[C@@H](O)[C@@H](O[C@@H]2[C@@H](O)[C@H](O[C@H]3O[C@H]([C@@H](C)O)[C@@H](O)[C@H](O)[C@H]3N)[C@@H](N)C[C@H]2N)OC[C@]1(C)O` [GENETICIN], for which the Ratio in data set [1] stood at 6.65.
Regarding `CN(CC(=O)OCc1ccc(Br)cc1)NC(=O)C[C@@H](N)CCN`, in [1], the Ratio was found to be 2.98.
In the case of `CN(CC(=O)OCc1ccccc1[N+](=O)[O-])NC(=O)C[C@@H](N)CCN`, in data set [1], the Ratio was found to be 4.51.
With `CN(CC(=O)OCc1cccc(Br)c1)NC(=O)C[C@@H](N)CCN`, the Ratio in data set [1] was determined as 3.75.
On the same count and under the same terms, to `COc1ccccc1COC(=O)CN(C)NC(=O)C[C@@H](N)CCN` belongs 3.1; to `CN(CC(=O)NCc1ccccc1)NC(=O)C[C@@H](N)CCN`, 0.8.
Turning to `CN(CC(=O)O)NC(=O)[C@@H](N)CCCCN`, the Ratio in [1] is given as 1.01.
On to `CCNC(=O)CN(C)NC(=O)C[C@@H](N)CCN`, for which the Ratio in [1] worked out at 1.42.

For the origin of these results see ChEMBL document CHEMBL3585257, “Structure-Activity Relationship Studies of 3-epi-Deoxynegamycin Derivatives as Potent Readthrough Drug Candidates” (ACS Med Chem Lett, 2015).
